We go through eight compounds from ChEMBL document CHEMBL1154548, “Synthesis and initial evaluation of novel, non-peptidic antagonists of the alpha(v)-integrins alpha(v)beta(3) and alpha(v)beta(5)” (Bioorg Med Chem Lett, 2009).

For one data set, the target named is Integrin alpha-V (Homo sapiens, UniProt P06756+P18084). As to the kind of experiment: Binding affinity to human integrin alphavbeta5 receptor by TRF assay. The method, boiled down: (§1)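 Wells were coated with αvβ3 or αvβ5 overnight at 4 °C in buffer A (50 mM Tris–HCl pH 7.4, 100 mM NaCl, 1 mM each MgCl₂, CaCl₂, MnCl₂), then blocked with 1% BSA for 1 h at RT. Compound and 20 nM Eu³⁺-vitronectin in buffer A plus DTPA and 0.05% BSA were added for 1 h at RT. Wells were washed, enhancement solution was added for 10 min with shaking, and time-resolved fluorescence was read.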

Another data set has as its target Integrin alpha-V/beta-3 (Homo sapiens, UniProt P05106+P06756). The data set is described as follows: Binding affinity to human integrin alphavbeta3 receptor by TRF assay. The procedure, abridged:
as §1

Data set [1] deals with Integrin alpha-IIb/beta-3 (Homo sapiens, UniProt P05106+P08514). The data set is described as follows: Binding affinity to human integrin […] receptor by TRF assay. Format: protein-complex assay. The procedure, abridged:
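Purified αIIbβ3 coated overnight at 4 °C in buffer A (50 mM Tris–HCl pH 7.4, 100 mM NaCl, 1 mM each MgCl₂, CaCl₂, MnCl₂), then blocked with 1% BSA for 1 h at RT. Compound plus 20 nM Eu³⁺-fibrinogen in buffer A with DTPA and 0.05% BSA, 1 h at RT. After washing, enhancement solution was added for 10 min with shaking and time-resolved fluorescence was read.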

Data set [2] relates to HUVEC. As to the kind of experiment: Inhibition of HUVEC migration after 4 hrs. Format: functional, cell-based. The conditions noted are these: Homo sapiens. The method, boiled down:
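Boyden-chamber filters were coated with vitronectin in HEPES/NaCl/divalent-cation buffer for 1 h at 37 °C, then blocked with 2% BSA for 1 h. HUVEC were added to the upper chamber at 20,000/well in migration buffer with or without compound and incubated 4 h at 37 °C. Non-migrated cells were removed; migrated cells were fixed, stained with crystal violet, photographed and quantified. Means of two experiments with SD.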

Data set [3] deals with HUVEC. The data set is described as follows: Inhibition of VEGF-induced HUVEC proliferation after 48 hrs. Format: functional, cell-based. The conditions noted are these: Homo sapiens.
The nature of data set [4]: Apparent permeability across human Caco-2 cells. Format: ADME, cell-based. In general terms: Caco-2 cells form a polarised layer with tight junctions and transporters.
Data set [5] concerns HUVEC. As to the kind of experiment: Inhibition of FGF-induced HUVEC proliferation after 48 hrs. Format: functional, cell-based. The conditions noted are these: Homo sapiens. The method, boiled down:
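HUVEC were seeded at 1000 cells/well in complete EBM-2 and cultured 24 h at 37 °C with 5% CO₂. Medium was replaced with EBM-2 containing 2% FBS, 3 ng/mL FGF and compound, and cells were grown a further 48 h. Cells were fixed in glutaraldehyde, stained with crystal violet, destained in acetic acid and read by absorbance at 595. Means of two experiments with SD.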

Bounds are passed on as bounds.

Integrin alpha-IIb/beta-3, sequence (P05106 27-788 limits assumed): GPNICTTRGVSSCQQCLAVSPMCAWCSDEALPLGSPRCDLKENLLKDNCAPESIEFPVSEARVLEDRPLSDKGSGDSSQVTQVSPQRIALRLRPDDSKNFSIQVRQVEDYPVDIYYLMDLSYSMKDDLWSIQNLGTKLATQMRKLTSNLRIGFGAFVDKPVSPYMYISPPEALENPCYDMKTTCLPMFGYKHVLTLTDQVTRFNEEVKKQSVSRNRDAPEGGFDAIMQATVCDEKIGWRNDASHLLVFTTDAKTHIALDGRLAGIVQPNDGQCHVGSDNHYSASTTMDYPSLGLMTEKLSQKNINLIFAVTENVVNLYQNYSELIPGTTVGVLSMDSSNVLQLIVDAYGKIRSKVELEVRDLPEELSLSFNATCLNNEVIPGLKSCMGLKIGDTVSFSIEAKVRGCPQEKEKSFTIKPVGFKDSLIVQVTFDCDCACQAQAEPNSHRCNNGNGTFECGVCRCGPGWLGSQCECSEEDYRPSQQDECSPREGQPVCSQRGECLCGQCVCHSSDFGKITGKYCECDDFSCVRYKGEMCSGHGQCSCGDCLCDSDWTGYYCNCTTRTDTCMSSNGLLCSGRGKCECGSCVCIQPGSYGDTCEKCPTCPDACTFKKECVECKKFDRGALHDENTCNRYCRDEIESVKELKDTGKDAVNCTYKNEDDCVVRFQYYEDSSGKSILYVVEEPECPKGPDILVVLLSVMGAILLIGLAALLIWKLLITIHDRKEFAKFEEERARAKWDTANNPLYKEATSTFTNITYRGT
Integrin alpha-IIb/beta-3, sequence (P08514 32-887 limits assumed): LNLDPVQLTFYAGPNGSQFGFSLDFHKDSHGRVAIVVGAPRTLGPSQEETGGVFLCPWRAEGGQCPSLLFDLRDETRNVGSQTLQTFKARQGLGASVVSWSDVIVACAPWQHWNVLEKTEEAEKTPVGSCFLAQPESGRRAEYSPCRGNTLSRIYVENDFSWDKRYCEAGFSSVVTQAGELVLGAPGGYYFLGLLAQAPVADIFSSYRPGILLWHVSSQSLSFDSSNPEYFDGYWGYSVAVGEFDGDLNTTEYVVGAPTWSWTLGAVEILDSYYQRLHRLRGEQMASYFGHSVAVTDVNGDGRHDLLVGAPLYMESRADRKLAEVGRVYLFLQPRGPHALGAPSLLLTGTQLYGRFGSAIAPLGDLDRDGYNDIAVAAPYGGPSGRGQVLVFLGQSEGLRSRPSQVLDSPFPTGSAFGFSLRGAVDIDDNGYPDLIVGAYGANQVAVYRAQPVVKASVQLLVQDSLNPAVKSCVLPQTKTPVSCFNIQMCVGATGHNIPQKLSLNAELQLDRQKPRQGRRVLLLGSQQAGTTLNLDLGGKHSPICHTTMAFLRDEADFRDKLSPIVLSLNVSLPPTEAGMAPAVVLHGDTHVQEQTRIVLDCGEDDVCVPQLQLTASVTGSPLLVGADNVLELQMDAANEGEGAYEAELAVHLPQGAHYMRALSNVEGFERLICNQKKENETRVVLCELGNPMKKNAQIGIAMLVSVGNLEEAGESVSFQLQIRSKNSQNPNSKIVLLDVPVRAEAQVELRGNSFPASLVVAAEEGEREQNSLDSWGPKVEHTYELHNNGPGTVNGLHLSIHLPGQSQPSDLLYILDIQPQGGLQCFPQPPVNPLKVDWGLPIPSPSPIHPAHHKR
Integrin alpha-IIb/beta-3, sequence (P08514 891-1039 limits assumed): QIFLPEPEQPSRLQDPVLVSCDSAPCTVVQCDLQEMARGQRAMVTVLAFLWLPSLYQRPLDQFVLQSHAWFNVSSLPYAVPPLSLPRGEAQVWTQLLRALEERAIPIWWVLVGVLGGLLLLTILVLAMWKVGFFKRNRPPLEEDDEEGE
Integrin alpha-V/beta-3, sequence (P05106 27-788 limits assumed): as the sequence (P05106 27-788 limits assumed) above
Integrin alpha-V/beta-3, sequence (P06756 31-889 limits assumed): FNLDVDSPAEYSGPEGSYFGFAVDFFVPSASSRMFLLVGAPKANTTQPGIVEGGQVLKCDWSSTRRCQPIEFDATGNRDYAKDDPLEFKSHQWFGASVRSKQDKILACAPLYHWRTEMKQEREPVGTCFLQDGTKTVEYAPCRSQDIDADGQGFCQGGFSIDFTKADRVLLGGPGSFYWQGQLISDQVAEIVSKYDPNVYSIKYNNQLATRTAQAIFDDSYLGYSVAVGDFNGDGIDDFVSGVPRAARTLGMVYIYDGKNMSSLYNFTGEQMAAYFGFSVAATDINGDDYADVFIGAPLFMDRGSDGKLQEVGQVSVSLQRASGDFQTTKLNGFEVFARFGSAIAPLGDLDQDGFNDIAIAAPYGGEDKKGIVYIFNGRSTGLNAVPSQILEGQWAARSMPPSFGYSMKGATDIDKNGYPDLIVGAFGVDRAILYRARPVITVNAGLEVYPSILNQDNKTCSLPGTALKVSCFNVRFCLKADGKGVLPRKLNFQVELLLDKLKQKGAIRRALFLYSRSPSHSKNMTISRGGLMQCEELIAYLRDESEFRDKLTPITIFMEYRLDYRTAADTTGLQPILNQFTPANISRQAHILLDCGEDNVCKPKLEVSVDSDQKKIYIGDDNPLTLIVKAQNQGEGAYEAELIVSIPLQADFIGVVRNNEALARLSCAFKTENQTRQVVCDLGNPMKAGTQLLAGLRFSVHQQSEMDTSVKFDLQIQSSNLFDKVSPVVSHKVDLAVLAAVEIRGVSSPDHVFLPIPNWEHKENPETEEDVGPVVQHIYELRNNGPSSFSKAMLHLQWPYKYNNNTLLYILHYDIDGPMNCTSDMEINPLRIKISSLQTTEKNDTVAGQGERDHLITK
Integrin alpha-V/beta-3, sequence (P06756 891-1048 limits assumed): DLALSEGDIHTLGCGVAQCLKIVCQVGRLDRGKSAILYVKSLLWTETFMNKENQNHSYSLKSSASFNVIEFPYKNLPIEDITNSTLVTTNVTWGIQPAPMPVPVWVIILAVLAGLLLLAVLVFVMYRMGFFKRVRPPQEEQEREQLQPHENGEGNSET
Integrin alpha-V, sequence (P06756 whole entry, one chain of several): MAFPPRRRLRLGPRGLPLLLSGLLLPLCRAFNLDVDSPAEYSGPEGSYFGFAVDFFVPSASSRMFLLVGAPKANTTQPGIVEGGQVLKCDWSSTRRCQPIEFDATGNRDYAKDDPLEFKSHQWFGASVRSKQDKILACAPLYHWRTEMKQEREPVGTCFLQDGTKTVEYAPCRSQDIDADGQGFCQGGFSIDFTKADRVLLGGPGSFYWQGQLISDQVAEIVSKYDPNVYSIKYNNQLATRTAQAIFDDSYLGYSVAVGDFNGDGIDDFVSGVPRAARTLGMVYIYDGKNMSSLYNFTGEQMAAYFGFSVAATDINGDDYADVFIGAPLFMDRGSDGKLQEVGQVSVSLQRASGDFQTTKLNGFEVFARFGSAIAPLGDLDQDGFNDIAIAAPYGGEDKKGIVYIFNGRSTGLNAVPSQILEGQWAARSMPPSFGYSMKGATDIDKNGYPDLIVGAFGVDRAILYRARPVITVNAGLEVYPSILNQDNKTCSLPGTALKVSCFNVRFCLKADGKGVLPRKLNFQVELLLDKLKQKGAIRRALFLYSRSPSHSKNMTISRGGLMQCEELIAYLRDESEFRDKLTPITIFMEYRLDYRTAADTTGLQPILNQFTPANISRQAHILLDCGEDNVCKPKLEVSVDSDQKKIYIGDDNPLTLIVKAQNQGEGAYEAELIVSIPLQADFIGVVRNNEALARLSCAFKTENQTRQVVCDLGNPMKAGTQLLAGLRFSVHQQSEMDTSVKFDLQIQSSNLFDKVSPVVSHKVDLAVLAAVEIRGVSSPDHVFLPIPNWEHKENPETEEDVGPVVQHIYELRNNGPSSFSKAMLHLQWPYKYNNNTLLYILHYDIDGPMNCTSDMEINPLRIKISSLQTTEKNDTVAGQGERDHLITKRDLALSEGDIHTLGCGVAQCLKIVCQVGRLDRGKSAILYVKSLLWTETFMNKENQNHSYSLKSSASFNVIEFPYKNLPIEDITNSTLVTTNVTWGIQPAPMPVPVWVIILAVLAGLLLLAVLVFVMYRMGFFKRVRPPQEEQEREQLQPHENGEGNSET

Consider `Cn1c(N)nc2c(Oc3ccc(C(=O)NCCC(=O)O)cc3)cccc21`, for which the half-inhibitory concentration (IC50) (as a rule, the concentration that inhibits the measured activity by half) on Integrin alpha-V turned out to be 2050 nM; at Integrin alpha-V/beta-3 it was 230 nM.

For `Cn1c(N)nc2c(Oc3ccc4c(c3)CN(CCC(=O)O)C4=O)cccc21`, the IC50 is 4800 nM on Integrin alpha-V, over 10000 nM in data set [1] and 180 nM at Integrin alpha-V/beta-3.

Regarding `Cn1c(N)nc2c(Oc3ccc4c(c3)CCN(CCC(=O)O)C4=O)cccc21`, the IC50 at Integrin alpha-V is 600 nM; in data set [1], over 10000 nM; on Integrin alpha-V/beta-3 it was 39 nM.

For the compound `O=C(O)CCN1CCc2cc(Oc3cccc4c3nc3n4CCCN3)ccc2C1=O`, the IC50 at Integrin alpha-V was found to be 310 nM; in data set [1], 6300 nM; on Integrin alpha-V/beta-3, 7 nM.

For `O=C(O)CC(c1ccc2c(c1)OCO2)N1CCc2cc(Oc3cccc4c3nc3n4CCCN3)ccc2C1=O` (stereo not given), the IC50 at Integrin alpha-V is 14 nM; in data set [1] it was 167 nM; in the data set on HUVEC [2], 40 nM; on Integrin alpha-V/beta-3, 2 nM; in the data set on HUVEC [3], 1100 nM; in the data set with HUVEC [5], 2900 nM. Moreover, the apparent permeability coefficient (Papp) (commonly the rate of passage across a membrane or cell layer, normalised by area and donor concentration) in data set [4] turned out to be 8.96 ×10⁻⁶ cm/s.

With `O=C(O)CC(c1cccnc1)N1CCc2cc(Oc3cccc4c3nc3n4CCCN3)ccc2C1=O` (stereo not given), the IC50 came out at 5 nM at Integrin alpha-V; 323 nM in data set [1]; 37 nM in the data set on HUVEC [2]; 1 nM at Integrin alpha-V/beta-3; 4300 nM in the data set with HUVEC [3]; 1100 nM in the data set on HUVEC [5].

Turning to `Cn1c(N)nc2c(Oc3ccc4c(c3)CCCN(CCC(=O)O)C4=O)cccc21`, the 50% inhibitory concentration (IC50) was 4300 nM at Integrin alpha-V, over 10000 nM in data set [1] and 370 nM at Integrin alpha-V/beta-3.

As for `CC(C)[C@@H]1NC(=O)[C@@H](Cc2ccccc2)NC(=O)[C@H](CC(=O)O)NC(=O)CNC(=O)[C@H](CCCN=C(N)N)NC1=O` [CYCLORGDFV], the IC50 in the data set on HUVEC [2] is 530 nM; in the data set with HUVEC [3], 4500 nM; with HUVEC [5], 3100 nM.
